# Screens: PubChem, Johns Hopkins Ion Channel Center
# KCNQ1 pot: potentiators or activators of KCNQ1 channel, primary screen, cell-based, thallium flux, high-throughput; Potassium voltage-gated channel subfamily KQT member 1 (Homo sapiens), P51787; 310,000 compounds, 0.35% hits; CHO-K1 KCNQ1, thallium flux FluxOR fluorescence; hits give high values; B-score at 10 µM; AID 2648, 2010;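 active = fluorescence ratio B-score, a plate-corrected score, at least three library SD, with initial intensity B-score within 5 SD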
#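 Assay system: CHO-K1 cells stably expressing KCNQ1. Medium: assay buffer for compound exposure, DMSO matched across wells. Timing: 37 °C overnight plating, 90-min dark dye load, 20-min compound pretreatment. Signal: kinetic FluxOR fluorescence, 10 s baseline plus 110 s post-stimulus.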
# KCNK3 inh: human KCNK3 channel inhibitors, primary screen, CHO cells, FluxOR thallium flux, B-score | FluxOR fluorescence; hits give low values | B-score at 10 µM | 340,000 compounds, 0.84% hits | AID 602410, 2012;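 active = B-score under library mean minus 4 SD, starting fluorescence ratio at most library mean plus 5 SD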;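 also: more negative B-score means stronger inhibition of thallium flux through KCNK3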
# KCNK9 inh: KCNK9 potassium channel inhibitors, primary screen, HEK293 cells, thallium flux | Potassium channel subfamily K member 9 (Homo sapiens), Q9NPC2 | FluxOR thallium flux fluorescence; hits give low values | B-score at 10 µM | 310,000 compounds, 1.2% hits;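 active = ratio B-score over 3 SD below the library mean, with starting fluorescence within 5 SD of its mean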;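 also: negative B-score means less thallium flux so channel inhibition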
# Kir21 inh: inhibitors of mouse Kir2.1 inward-rectifier potassium channel; B-score at 10 µM; 310,000 compounds, 0.85% hits; HEK293-Kir2.1, FluxOR thallium flux fluorescence; hits give low values;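 active = fluorescence ratio B-score at or below minus 3 SD of library scores, with starting-brightness B-score within 2 SD, cut at about -4.2 in these data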;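 also: channel flux triggered by added potassium and thallium sulfate stimulus; B-score of peak minus minimum fluorescence over baseline after thallium stimulus; more negative B-score means stronger Kir2.1 block with less thallium influx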
# KCNQ1 inh: inhibitors of human KCNQ1 channel, primary screen, cell-based, thallium flux, high-throughput. 310,000 compounds, 1.3% hits. CHO-K1 KCNQ1, FluxOR thallium flux fluorescence; hits give high values. B-score at 10 µM. AID 2642, 2010. Potassium voltage-gated channel subfamily KQT member 1 (Homo sapiens), P51787;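 active = compounds whose thallium flux B-score, printed positive for inhibition, exceeds three library SD while starting fluorescence stays within three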;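 also: channel opened by potassium depolarization with thallium stimulus after 20 min compound exposure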
# hERG protect: hERG rescue from dofetilide block, primary screen, cell-based, CHO-hERG, FluxOR thallium flux, dofetilide IC70; dofetilide IC70 present; activation (rescue from dofetilide block), less the hit threshold, % at 10 µM; 310,000 compounds, 0.51% hits;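 active = activation above the mean of controls blocked by dofetilide plus 5 SD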;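 also: thallium influx through hERG after potassium depolarization seen as dye fluorescence rise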
# * marks the source's active call; other numbers are inactive results; i = inactive; . = not tested or not shown. Rows were chosen to be rich in hits. Some 3.8% of all compounds tested hit in one or more screens of this group.
SMILES,KCNQ1 pot,KCNK3 inh,KCNK9 inh,Kir21 inh,KCNQ1 inh,hERG protect
Cc1nc(-c2ccc(NC(=O)Cc3ccccc3)cc2)cs1,8*,i,i,0.2,i,2
CN1C(=O)C2(OCC(COc3ccc(Cl)cc3)O2)c2ccccc21 (stereo not drawn),i,i,i,-0.4,i,2
COc1cc(OC)c(OC)cc1CN1CCN(Cc2ccc(SC)cc2)CC1,i,i,i,-5.5*,i,-6
Cc1ccc(NC(=O)c2c([N+](=O)[O-])c(C(C)(C)C)nn2C)cc1,i,i,i,1.5,i,24*
CN1CCN(NC(=O)Nc2cccc(F)c2)CC1,i,i,i,-0.61,8*,-7
COC(=O)C1=C(C)NC2=C(C(=O)CCC2)C1c1ccsc1 (stereo not drawn),i,.,i,0.1,i,0
CCCNC(=S)N1CCN(C)CC1,i,i,i,2.1,i,-5
COc1ccc(-c2cc(=O)oc3c(O)c(O)ccc23)cc1,i,i,i,0.15,i,-8
COc1cccc(NC(=S)N(CCc2c(C)[nH]c3ccccc23)Cc2cccs2)c1,.,-9.2*,.,.,.,.
O=C(Nc1ccc(Cl)cc1)c1cccs1,i,i,-7.2*,0.61,i,-14
O=c1[nH]c(SCCOc2ccccc2F)nc2ccccc12,i,i,i,0.34,i,-19
O=C(CSc1nc(=O)n2ccccc2n1)NCc1ccccc1,8*,i,i,0.37,i,-16
C=CCOc1ccc(C2=NO[C@@H]3[C@@H]4C[C@@H]([C@H]5C(=O)N(C)C(=O)[C@@H]45)[C@H]23)cc1,i,i,i,1.2,i,-6
O=C(CCc1cccc(Cl)c1)N1CCCC(Nc2ccccc2)C1 (stereo not drawn),i,i,i,-6.9*,i,-8
O=C(COC(=O)c1cccc(-n2cnnn2)c1)Nc1c(Cl)cccc1C(F)(F)F,i,i,i,-0.09,i,-9
O=C1Nc2ccccc2C(=O)C1(Cl)Cc1ccccc1 (stereo not drawn),i,i,i,-5.2*,i,-4
CCN(Cc1ccccc1)C(=O)CN1C(=O)COc2ccc(S(=O)(=O)N3CCCCCC3)cc21,i,i,i,-1.6,i,-15
O=C(c1ccco1)N1CCN(c2nc(C3CC3)nc3c2nnn3Cc2ccccc2Cl)CC1,i,i,i,-2.4,6*,-11
C=CCN1C(=O)S/C(=C/c2ccc(Sc3nc4ccccc4[nH]3)o2)C1=O,i,i,i,0.04,6*,-3
O=C(COC(=O)COc1cccc(C(F)(F)F)c1)NC1CCS(=O)(=O)C1 (stereo not drawn),i,i,i,-0.21,i,-8
CCn1c(SCc2ccc(Cl)cc2)nnc1-c1ccccc1,i,i,i,-5.3*,i,-10
CCOc1ccccc1OCCOc1ccccc1OC(C)C,i,i,i,-4.9*,i,-9
Cc1ccc(-c2cc(C(=O)N/N=C/c3c(C)nn(-c4ccccc4)c3C)[nH]n2)cc1,i,i,i,0.82,13*,-7
O=C1C2CC=CCC2C(=O)N1c1ccc(Cc2ccncc2)cc1 (stereo not drawn),i,i,i,0,i,5.0*
CCOc1cccc(C(=O)NC(c2ccccc2)C(C)C)c1 (stereo not drawn),i,i,i,1.3,i,-13
SMILES,KCNQ1 pot,KCNK3 inh,KCNK9 inh,Kir21 inh,KCNQ1 inh,hERG protect
C[n+]1ccc(/C=C/c2c[nH]c3ccc(F)cc23)cc1,i,i,-6.7*,-6.7,11*,-18
Cc1ccc([N+](=O)[O-])cc1N=Nc1c(-c2ccc([N+](=O)[O-])cc2)[nH]n(C(N)=S)c1=O,i,i,i,1.3,7*,-25
COC(=O)c1ccc(CN2CCN(CCc3ccccc3)C(CCO)C2)cc1 (stereo not drawn),i,i,i,-0.15,i,-15
COc1cc(NS(=O)(=O)c2ccc(OC)c(C)c2C)c(OC)cc1Cl,i,i,i,-1.9,i,-5
Fc1ccc(Br)cc1C1C=C(c2ccc(Br)cc2)Nc2ncnn21 (stereo not drawn),i,-12*,i,-1.2,i,-8
Cc1ccc(SCc2nc3ccccc3n2CC(=O)Nc2ccccc2)cc1,i,i,-6.9*,0.22,i,-10
CN(C)C(=O)CN1C(=O)C2CC=C(Cl)CC2C1=O (stereo not drawn),i,i,i,0.69,i,-10
C=CCc1ccc(OCCOc2cccc3cccnc23)c(OC)c1,i,i,i,-0.99,i,-8
CCN(Cc1ccccc1)C(c1ccc(C)cc1)c1nnnn1C(C)(C)C (stereo not drawn),i,i,-7.8*,-1.5,i,-6
CC1(C)OC(=O)C(=C2CCCN2)C(=O)O1,i,i,i,-0.04,i,-6
CCc1ccc(OCCOCC(O)CN2CCN(Cc3ccc(Cl)cc3)CC2)cc1 (stereo not drawn),i,i,i,-9.1*,i,-14
CCN1C(=O)/C(=C\N2CCN(C(=O)c3ccco3)CC2)SC1=S,i,i,i,-0.35,i,-4
Cc1cc(N/N=C2\CC(C)CC(C)(C)C2)nc2ccccc12 (stereo not drawn),i,i,i,0.22,14*,-24
Cc1ccc(CNCCC2=CCCCC2)cc1,i,i,i,-6.9*,i,-15
CCCC(C(=O)Nc1cccc(S(=O)(=O)N2CCCC2)c1)c1ccccc1 (stereo not drawn),i,i,-7.4*,-0.45,i,-11
Cc1ccc(NC(=O)c2ccccc2NS(=O)(=O)c2ccc(Cl)s2)cc1S(=O)(=O)N1CCOCC1,i,i,i,-0.19,6*,-22
CC(OC(=O)c1ccccc1Br)C(=O)Nc1nc(-c2cccc([N+](=O)[O-])c2)cs1 (stereo not drawn),i,i,i,-1.5,i,-4
CC1CCCN(C(=O)c2ccc3c(c2)OCO3)C1 (stereo not drawn),i,i,i,-1,i,-9
O=C1c2ccccc2-c2onc3ccc(NCCCn4ccnc4)c1c23,i,.,i,0.2,i,-21
